Measurements: ChEMBL document CHEMBL3351630, “ent-Kaurane diterpenes from the stem bark of Annona vepretorum (Annonaceae) and cytotoxic evaluation” (Bioorg Med Chem Lett, 2014)

Columns and labels:
[1] = Cytotoxicity against mouse B16F10 cells after 72 hrs by alamar blue assay; assay type: functional, cell-based; conditions: B16-F10, 72 h
Method in brief: (§1)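 Tumour lines grown in RPMI-1640 with 10% FBS, 2 mM L-glutamine, gentamycin, at 37°C/5% CO2, mycoplasma-free, used in exponential growth. Alamar blue added 4 h before end, absorbance 570/600 nm. IC50 by nonlinear regression, three independent experiments in duplicate.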

HepG2 = assay: Cytotoxicity against human HepG2 cells after 72 hrs by alamar blue assay; assay type: functional, cell-based; conditions: HepG2, 72 h; method in brief: as §1
K562 [2] = assay: Selectivity index, ratio of IC50 for concanavalin-A stimulated human PBMCs to IC50 for human K562 cells
Method in brief: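 SI calculated as IC50 in ConA-stimulated PBMC divided by IC50 in K562, both from 72 h alamar blue assays.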

K562 [3] = assay: Cytotoxicity against human K562 cells after 72 hrs by alamar blue assay; assay type: functional, cell-based; conditions: K562, 72 h; method in brief: as §1
[4] = Cytotoxicity against human HL60 cells after 72 hrs by alamar blue assay; assay type: functional, cell-based; conditions: HL-60, 72 h; method in brief: as §1
PBMC = assay: Cytotoxicity against concanavalin-A stimulated human PBMC after 72 hrs by alamar blue assay; assay type: cell-based
Method in brief: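 ConA 10 µg/mL added at culture start; compounds (0.39–25 µg/mL, DMSO) added after 24 h, 72 h incubation. Alamar blue added 24 h before end, absorbance 570/600 nm. IC50 by nonlinear regression, three independent experiments in duplicate.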

SMILES: COc1cccc2c1C(=O)c1c(O)c3c(c(O)c1C2=O)C[C@@](O)(C(=O)CO)C[C@@H]3O[C@H]1C[C@H](N)[C@H](O)[C@H](C)O1 [DOXORUBICIN]
- IC50 [1]: 4.23 µM
- IC50 (HepG2): 0.42 µM
- Ratio IC50 (K562 [2]): 7.5
- IC50 (K562 [3]): 1.25 µM
- IC50 [4]: 1.53 µM
- IC50 (PBMC): 9.36 µM

SMILES: C=C1C[C@@]23CC[C@@H]4C(C)(C)[C@H](OC(C)=O)CC[C@@]4(C)[C@@H]2CC[C@H]1C3
- IC50 [1]: > 75.7 µM
- IC50 (HepG2): > 75.7 µM
- IC50 (K562 [3]): > 75.7 µM
- IC50 [4]: > 75.7 µM
- IC50 (PBMC): > 75.7 µM

SMILES: C=C1C[C@@]23CC[C@H]4[C@@](C)(CC[C@@H](O)[C@@]4(C)C(=O)O)[C@@H]2CC[C@H]1C3
- IC50 [1]: > 78.6 µM
- IC50 (HepG2): > 78.6 µM
- IC50 (K562 [3]): 63.5 µM
- IC50 [4]: 76.1 µM
- IC50 (PBMC): > 78.6 µM

SMILES: C=C1C[C@@]23CC[C@@H]4[C@](C)(C=O)[C@H](O)CC[C@@]4(C)[C@@H]2CC[C@H]1C3
- IC50 [1]: 69.5 µM
- IC50 (HepG2): 51.3 µM
- Ratio IC50 (K562 [2]): 2.9
- IC50 (K562 [3]): 8.24 µM
- IC50 [4]: 32.8 µM
- IC50 (PBMC): 23.8 µM

SMILES: C=C1C[C@@]23CC[C@@H]4C(C)(C)[C@H](O)CC[C@@]4(C)[C@@H]2CC[C@H]1C3
- IC50 [1]: 66.3 µM
- IC50 (HepG2): 67.2 µM
- IC50 (K562 [3]): 10.2 µM
- IC50 [4]: 34.2 µM
- IC50 (PBMC): 22.5 µM

SMILES: C=C1C[C@@]23CC[C@@H]4[C@](C)(CO)[C@H](O)CC[C@@]4(C)[C@@H]2CC[C@H]1C3
- IC50 [1]: 82.2 µM
- IC50 (HepG2): 82.2 µM
- IC50 (K562 [3]): 82.2 µM
- IC50 [4]: 82.2 µM
- IC50 (PBMC): 29.4 µM

SMILES: C=C1C[C@@]23CC[C@H]4[C@@](C)(CCC[C@@]4(C)C(=O)O)[C@@H]2CC[C@@H]1C3 [KAURENOIC ACID]
- IC50 [1]: 54.8 µM
- IC50 (HepG2): 50.7 µM
- IC50 (K562 [3]): 72.5 µM
- IC50 [4]: 44.1 µM
- IC50 (PBMC): 80.8 µM
